Screens: PubChem, Sanford-Burnham Center for Chemical Genomics
An excerpt weighted towards active compounds, which were near 3.3% of everything screened.
SENP1 FRET inh: human SENP1 catalytic domain inhibitors, primary screen, biochemical, FRET, uHTS; Sentrin-specific protease 1 (Homo sapiens), Q9P0U3; recombinant SENP1 catalytic domain, CyPet-SUMO1-YPet FRET cleavage; inhibition, % at 10 µM; actives 0.21% (n = 360,000); AID 624204, 2012;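 active means inhibition at least 30% at 10 µM, raw YFP signal under a set limit, fluorescence ratio 0.5 to 1.5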;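 further: 0% = enzyme with DMSO and 100% = no enzyme wells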
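Material: hSENP1 catalytic domain, recombinant; medium: Tris pH 8 with BME, BSA, NP40 and catalase; compound: single concentration of 10 µM compound, 0.5% DMSO final; technique: FRET read of cyan and yellow fluorescence; timing: 50 min enzyme reaction, room temperature, light-protected; reagent: SFCypet-SUMO1-SFYpet substrate at 25 nM; control set: no-enzyme low, enzyme-DMSO high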
CendR NRP1 mod: modulators of CendR peptide binding to NRP-1, primary screen, biochemical, fluorescence polarization, uHTS. FAM-RPARPAR peptide binding to NRP-1. inhibition, % at 25 µM. Neuropilin-1 (Homo sapiens), O14786. actives 0.85% (n = 360,000). AID 602438, 2012;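 active means inhibition or corrected inhibition above about 18%, plus a signal ratio from 0.5 to 1.5, limit read from the data, passing the limit was not always enough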
SENP8 block-1: SENP8 protease inhibitors, primary screen, biochemical, luminescence. purified SENP8, Z-RLRGG-aminoluciferin cleavage. actives 1.2% (n = 330,000). inhibition, % at 10 µM; in the data active means inhibition above about 50%
Target sequence (Q96LD8 whole entry, looked up): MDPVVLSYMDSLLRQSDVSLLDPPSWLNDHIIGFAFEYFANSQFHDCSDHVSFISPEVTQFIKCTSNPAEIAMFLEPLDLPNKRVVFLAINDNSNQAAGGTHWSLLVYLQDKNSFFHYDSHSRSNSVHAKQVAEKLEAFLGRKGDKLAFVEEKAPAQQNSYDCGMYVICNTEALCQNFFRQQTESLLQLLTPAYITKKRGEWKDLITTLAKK
SENP6 inh: SENP6 protease inhibitors, primary screen, biochemical, luminescence, uHTS. inhibition, % at 10 µM. Recombinant SENP6 catalytic domain, aminoluciferin luminescence. actives 1.8% (n = 330,000). Sentrin-specific protease 6 (Homo sapiens), Q9GZR1. AID 2599, 2010;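 active means inhibition above about 50% at the single tested dose, limit read from the data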;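 further: plate controls were DMSO wells with enzyme for no effect and DMSO wells lacking enzyme for full effect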
SENP7 block: SENP7 protease inhibitors, primary screen, biochemical, luminescence, uHTS; Sentrin-specific protease 7 (Homo sapiens), Q9BQF6; recombinant SENP7, Z-RLRGG-aminoluciferin luminescence, 40 min; inhibition, % at 5 µM; actives 1.5% (n = 330,000);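 active means inhibition above about 50% at the single test dose, limit read from the data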;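 further: plate controls were DMSO with enzyme for no effect and no enzyme buffer wells for full effect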
Target sequence (Q9BQF6 706-1050 limits assumed): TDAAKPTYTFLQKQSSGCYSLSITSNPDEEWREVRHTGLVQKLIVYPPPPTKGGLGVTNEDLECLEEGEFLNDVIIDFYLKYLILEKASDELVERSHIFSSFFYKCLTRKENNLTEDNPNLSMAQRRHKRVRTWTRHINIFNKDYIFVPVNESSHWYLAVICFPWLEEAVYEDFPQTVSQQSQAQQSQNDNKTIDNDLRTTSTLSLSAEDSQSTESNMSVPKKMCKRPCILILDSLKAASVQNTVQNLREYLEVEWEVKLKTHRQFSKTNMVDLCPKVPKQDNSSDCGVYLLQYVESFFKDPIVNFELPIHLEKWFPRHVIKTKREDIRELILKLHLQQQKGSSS
SENP8 block-2: human SENP8 protease inhibitors, primary screen, biochemical, fluorescence, Nedd8 protein substrate, uHTS; actives 0.64% (n = 360,000); Sentrin-specific protease 8 (Homo sapiens), Q96LD8; recombinant SENP8; inhibition, % at 20 µM; in the data active means inhibition mostly above about 40%, no sharp cut-off; inactive means mostly below about 27%
* marks the source's active call; other numbers are inactive results.

Results for N=C1CCC(=N)c2c1c(O)c1ccccc1c2O ?
SENP1 FRET inh: -17; CendR NRP1 mod: 27*; SENP8 block-1: 39; SENP6 inh: 63*; SENP7 block: 24; SENP8 block-2: 89*

What do the screens show for `CCOC1=C2[C@@H](CN(S(=O)(=O)c3ccccc3C)[C@H]2c2ccc(Cl)cc2)[C@H]2C(=O)N(C3CCCCC3)C(=O)[C@H]2C1`?
SENP1 FRET inh: -15; CendR NRP1 mod: 13; SENP8 block-2: 2

Results for CCOC(=O)c1c2c(n(C)c1COC)C(=O)C(=O)c1ccc(Br)cc1-2 ?
SENP8 block-1: 97*; SENP6 inh: 96*; SENP7 block: 95*

How did CCc1cc(Cn2nc(-c3ccccc3)cc2C(=O)NCc2ccccc2OC)on1 do in these assays?
SENP1 FRET inh: 2; CendR NRP1 mod: -16; SENP8 block-1: -19; SENP6 inh: -21; SENP7 block: -12; SENP8 block-2: 16

What do the screens show for `Nc1nc(CSc2n[nH]c(-c3ccccc3)n2)nc(Nc2ccccc2)n1`?
SENP1 FRET inh: 3; CendR NRP1 mod: 2; SENP8 block-1: -1; SENP6 inh: 0; SENP7 block: 1; SENP8 block-2: 22

How did CCc1ccccc1N(CC(=O)N/N=C/c1ccc(OC(=O)OC)c(OC)c1)S(C)(=O)=O do in these assays?
SENP1 FRET inh: 0; CendR NRP1 mod: 17; SENP8 block-1: -7; SENP6 inh: -22; SENP7 block: 11; SENP8 block-2: 6

Results for O=C(/C=C/c1ccccc1Cl)c1cccnc1 ?
SENP1 FRET inh: -1; CendR NRP1 mod: -11; SENP8 block-1: -3; SENP6 inh: -9; SENP7 block: -9; SENP8 block-2: 17

What do the screens show for `CC1CN(C(=O)c2cccc(S(=O)(=O)NCc3ccccc3)c2)CC(C)O1` (stereo unspecified)?
SENP1 FRET inh: 1; CendR NRP1 mod: 0; SENP8 block-1: -8; SENP6 inh: -4; SENP7 block: -2; SENP8 block-2: 16

What do the screens show for `Cc1ccc(C)c(NC(=O)C(=O)NCCCN2CCOCC2)c1`?
SENP1 FRET inh: -3; CendR NRP1 mod: 33*; SENP8 block-1: -7; SENP6 inh: -1; SENP7 block: 9; SENP8 block-2: 6

How did CN(C)c1ccc(C(=O)/C=C/c2ccc(Br)cc2)cc1 do in these assays?
SENP1 FRET inh: 30; CendR NRP1 mod: -24; SENP8 block-1: 27; SENP6 inh: -2; SENP7 block: -3; SENP8 block-2: 19

What do the screens show for `Cc1ccc(-c2nnn(CC(=O)N(CC(=O)NC3CCCCC3)c3ccc(F)c(Cl)c3)n2)o1`?
SENP1 FRET inh: 5; CendR NRP1 mod: 29*; SENP8 block-1: -3; SENP6 inh: -5; SENP7 block: 7; SENP8 block-2: 17

How did CCN(CC(=O)Nc1ccc(NC(C)=O)cc1)C(=O)c1c(C)nn(Cc2ccc(C)cc2)c1Cl do in these assays?
SENP1 FRET inh: 2; CendR NRP1 mod: 14; SENP8 block-2: 3

How did Cc1ccc(-n2nc3ccc(N)cc3n2)cc1 do in these assays?
SENP1 FRET inh: -19; CendR NRP1 mod: -10; SENP8 block-1: 80*; SENP6 inh: 89*; SENP7 block: 34; SENP8 block-2: -496

Results for Oc1[nH]c2ccccc2c1N=Nc1ccccc1Cl ?
SENP1 FRET inh: 28; CendR NRP1 mod: -27; SENP8 block-2: 22

How did CCOC(=O)C1(CCCc2ccccc2)CCN(C(=O)CCOC)CC1 do in these assays?
SENP1 FRET inh: 1; CendR NRP1 mod: 12; SENP8 block-1: -9; SENP6 inh: 87*; SENP7 block: -6; SENP8 block-2: 6

Results for Oc1cccc(C=NCc2ccccc2)c1O ?
SENP1 FRET inh: 5; CendR NRP1 mod: 4; SENP8 block-1: 14; SENP6 inh: 0; SENP7 block: 17; SENP8 block-2: 54*

What do the screens show for `CC(C)(C)c1ccc(C(=O)N2CCC2(C)C(=O)Nc2cnc3ccccc3c2)cc1` (stereo unspecified)?
SENP1 FRET inh: 2; CendR NRP1 mod: -1; SENP8 block-2: 18

How did O=C(CC[C@H]1O[C@@H](n2ccc(=O)[nH]c2=O)[C@H](O)[C@@H]1O)N[C@@H](Cc1ccccc1)C(=O)NCC1CCCO1 (stereo partly specified) do in these assays?
SENP1 FRET inh: -3; CendR NRP1 mod: 10; SENP8 block-2: 17

What do the screens show for `COc1ccc(NC(=O)COC(=O)[C@@H]2CCCN2C(=O)c2cccs2)cc1`?
SENP1 FRET inh: 2; CendR NRP1 mod: 29*; SENP8 block-1: 4; SENP6 inh: -5; SENP7 block: -2; SENP8 block-2: 19

What do the screens show for `COCCn1c(SCC(=O)c2ccc(F)cc2)nnc1C(C)C`?
SENP1 FRET inh: -1; CendR NRP1 mod: 24*; SENP8 block-1: -5; SENP6 inh: -1; SENP7 block: -3; SENP8 block-2: 16

What do the screens show for `O=C(NC(=S)NNC(=O)c1ccccc1O)c1ccc([N+](=O)[O-])cc1`?
SENP1 FRET inh: -1; CendR NRP1 mod: -8; SENP8 block-1: 49; SENP6 inh: 77*; SENP7 block: 28; SENP8 block-2: 36

Results for CN1C(=O)/C(=C\c2cc(N=Nc3ccccc3)ccc2O)SC1=S ?
SENP1 FRET inh: 8; CendR NRP1 mod: 1; SENP8 block-1: 31; SENP6 inh: 32; SENP7 block: 11; SENP8 block-2: 49*

What do the screens show for `COc1ccc([C@H]2CC(=O)C[C@@H](CCn3cc(Cc4ccccc4)nn3)O2)cc1`?
SENP1 FRET inh: 2; CendR NRP1 mod: -4; SENP8 block-2: 19

What do the screens show for `COc1ccc(C(=O)c2coc3c2C(=O)C(=O)c2ccccc2-3)cc1`?
SENP1 FRET inh: 1; CendR NRP1 mod: 25*; SENP8 block-1: 4; SENP6 inh: 30; SENP7 block: 6; SENP8 block-2: 83*

What do the screens show for `COc1cc(Nc2cc(C)nc3ncnn23)cc(OC)c1OC`?
SENP1 FRET inh: 1; CendR NRP1 mod: -9; SENP8 block-1: -9; SENP6 inh: -16; SENP7 block: 11; SENP8 block-2: 22
